These results are taken from paper PMC7747014 (Journal of medicinal chemistry, 2015).

In data set [1] the target is T1, Human recombinant Top1 (Homo sapiens, UniProt P11387).
T1 sequence (P11387 1-765): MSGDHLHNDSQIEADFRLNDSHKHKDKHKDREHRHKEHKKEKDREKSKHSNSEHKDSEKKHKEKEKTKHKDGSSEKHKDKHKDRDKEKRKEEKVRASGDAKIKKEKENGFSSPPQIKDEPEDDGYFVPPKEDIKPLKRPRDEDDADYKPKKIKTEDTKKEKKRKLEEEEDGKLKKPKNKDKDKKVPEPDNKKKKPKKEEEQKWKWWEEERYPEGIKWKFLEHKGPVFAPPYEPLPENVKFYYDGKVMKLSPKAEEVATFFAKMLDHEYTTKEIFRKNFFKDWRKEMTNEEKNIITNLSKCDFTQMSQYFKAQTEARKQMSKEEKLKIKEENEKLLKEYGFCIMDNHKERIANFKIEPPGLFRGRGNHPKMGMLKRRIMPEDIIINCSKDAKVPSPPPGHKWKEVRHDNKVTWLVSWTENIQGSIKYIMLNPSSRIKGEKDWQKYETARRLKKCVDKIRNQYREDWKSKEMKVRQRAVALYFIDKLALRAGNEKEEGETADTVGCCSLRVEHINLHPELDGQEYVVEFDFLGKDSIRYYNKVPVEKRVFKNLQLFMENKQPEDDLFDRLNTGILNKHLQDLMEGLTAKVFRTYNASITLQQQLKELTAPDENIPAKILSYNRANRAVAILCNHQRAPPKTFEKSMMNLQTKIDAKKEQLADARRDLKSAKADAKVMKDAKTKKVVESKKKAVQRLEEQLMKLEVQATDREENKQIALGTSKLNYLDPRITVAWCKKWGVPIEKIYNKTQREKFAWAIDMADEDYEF
The following applies: graded relative to 1 μM camptothecin; cited from earlier work.

For a further data set, the system named is lung HOP-62. Conditions: read-out: cytotoxicity (GI50 in μM) lung HOP-62; cited from earlier work.
The subject of the next data set is melanoma UACC-62. The following applies: read-out: cytotoxicity (GI50 in μM) melanoma UACC-62; cited from earlier work.
For the next data set, the system named is ovarian OVACAR-3. Conditions: read-out: cytotoxicity (GI50 in μM) ovarian OVACAR-3; cited from earlier work.
The test system of a further data set is prostate DU-145. The following applies: read-out: cytotoxicity (GI50 in μM) prostate DU-145; cited from earlier work.
For the next data set, the system named is colon HCT-116. The following applies: read-out: cytotoxicity (GI50 in μM) colon HCT-116; cited from earlier work.
Another data set relates to CNS SF-539. Conditions: read-out: cytotoxicity (GI50 in μM) CNS SF-539; cited from earlier work.
The subject of another data set is renal SN12C. The following applies: read-out: cytotoxicity (GI50 in μM) renal SN12C; cited from earlier work.
Data set [2] relates to 60 common human cancer cell lines (NCI-60). The following applies: read-out: MGM; average GI50 across 60 cell lines; cited from earlier work.
Another data set concerns breast MCF7. The following applies: read-out: cytotoxicity (GI50 in μM) breast MCF7; cited from earlier work.
Data set [3] relates to 60 common human cancer cell lines (NCI-60). Briefly: NCI-60 five-dose screen, mean-graph midpoint. In kind it is cell-based. The method in brief: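 NCI-DTP screen across 60 human cancer cell lines. One-dose prescreen at 10 μM; compounds passing the cutoff went to five concentrations, 100 μM to 10 nM. GI50 per cell line interpolated from five-dose data.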
The next data set has as its target recombinant TDP1 (Homo sapiens, UniProt Q9NUW8). The data set is described as follows: Gel-based assay measuring the inhibition of recombinant TDP1. In kind it is biochemical. The following applies: for IC50: read-out: TDP1 inhibition, semiquantitative IC50 scale.
The target in data set [4] is T1, Human recombinant Top1. Briefly: Top1-mediated DNA cleavage assay. In kind it is biochemical. Conditions: graded relative to 1 μM camptothecin.
Setting [5] is: read-out: MGM values, range over the named series.
Where [6] appears, read: Homo sapiens, 60 cell, read-out: MGM.

Structures can show the parent of a compound that is named as a salt. Where two headings read alike, the source gives them in different places. Where only a bound is given, the exact number is not on record here.

Sequence of recombinant TDP1 (Q9NUW8 whole entry): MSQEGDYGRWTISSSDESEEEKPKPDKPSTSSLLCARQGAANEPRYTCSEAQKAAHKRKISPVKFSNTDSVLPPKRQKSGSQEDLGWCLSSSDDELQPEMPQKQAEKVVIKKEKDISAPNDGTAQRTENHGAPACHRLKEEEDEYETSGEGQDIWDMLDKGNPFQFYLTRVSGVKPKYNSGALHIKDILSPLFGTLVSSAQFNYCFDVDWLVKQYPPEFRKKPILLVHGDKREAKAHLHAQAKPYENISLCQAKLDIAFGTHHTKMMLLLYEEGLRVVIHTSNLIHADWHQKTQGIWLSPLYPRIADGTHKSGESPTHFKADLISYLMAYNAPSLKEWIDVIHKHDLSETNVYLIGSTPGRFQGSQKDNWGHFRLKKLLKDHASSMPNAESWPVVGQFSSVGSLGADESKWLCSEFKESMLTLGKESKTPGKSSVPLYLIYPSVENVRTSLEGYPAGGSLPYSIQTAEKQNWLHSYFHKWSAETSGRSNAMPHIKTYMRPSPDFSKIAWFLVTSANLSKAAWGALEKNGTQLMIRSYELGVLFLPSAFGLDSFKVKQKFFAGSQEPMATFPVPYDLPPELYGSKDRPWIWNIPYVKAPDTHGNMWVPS

Take `COc1cccc2c1-c1c(c3ccc([N+](=O)[O-])cc3c(=O)n1CCCN)C2=O` [Compound 4]: the Top1 cleavage entry on Human recombinant Top1 [1] is “++++”. The GI50 in the data set on lung HOP-62 was 1.1 µM; with melanoma UACC-62 it was 2.3 µM; in the data set on ovarian OVACAR-3, 2.3 µM; in the data set with prostate DU-145, 1.1 µM.

Regarding `COc1ccc2c(c1)C(=O)c1c-2n(CCCN)c(=O)c2cc([N+](=O)[O-])ccc12` [Compound 5], on Human recombinant Top1 [1], the Top1 cleavage entry is “+++++”. Also, the GI50 in the data set on lung HOP-62, with colon HCT-116, in the data set on CNS SF-539, in the data set with melanoma UACC-62 and with renal SN12C was less than 0.01 µM in each case.

Take `COc1cc2c(cc1O)-c1c(c3cc(OC)c(OC)cc3c(=O)n1CCCn1ccnc1)C2=O` [Compound 9]: the Top1 cleavage entry at Human recombinant Top1 [1] is recorded as “++(+)”. The GI50 in data set [2] was 42000 ± 7000 nM; in the data set on lung HOP-62, greater than 100 µM; with colon HCT-116, greater than 100 µM; with melanoma UACC-62 it was 0.33 µM; with ovarian OVACAR-3, greater than 100 µM; with prostate DU-145 it was greater than 100 µM. For the same compound, the GI50 in the data set with breast MCF7 was 0.05 µM.

As to `COc1cc2c(cc1O)C(=O)c1c-2n(CCCN2CCOCC2)c(=O)c2cc([N+](=O)[O-])ccc12` [Compound 21, 9-Hydroxy-8-methoxy-6-(3-morpholinopropyl)-3-nitro-5H-indeno[1,2-c]isoquinoline-5,11(6H)-dione Hydrobromide], the GI50 in data set [3] (setting [5]) lay within 16 to 21 nM.

Consider `COc1cc2c(cc1O)C(=O)c1c-2n(CCCn2ccnc2)c(=O)c2cc([N+](=O)[O-])ccc12` [Compound 23, 6-(3-(1H-Imidazol-1-yl)propyl)-9-hydroxy-8-methoxy-3-nitro-5H-indeno[1,2-c]isoquinoline-5,11(6H)-dione Hydrobromide], for which the GI50 in [3] (setting [5]) lay in the range of 16 to 21 nM.

For the compound `Br.COc1cc2c(cc1O)C(=O)c1c-2n(CCCN)c(=O)c2cc([N+](=O)[O-])ccc12` [Compound 25, 6-(3-Aminopropyl)-9-hydroxy-8-methoxy-3-nitro-5H-indeno[1,2-c]isoquinoline-5,11(6H)-dione Hydrobromide], on recombinant TDP1, the “TDP1 inhibitory activity (in words)” value is listed as “TDP1 inhibitors” and the IC50 lay within 12000 to 37000 nM. For the same compound, in data set [3] (setting [5]), the GI50 fell in the range of 16 to 21 nM.

Turning to `COc1cc2c(cc1O)-c1c(c3ccc([N+](=O)[O-])cc3c(=O)n1CCCN1CCOCC1)C2=O` [Compound 32, 8-Hydroxy-9-methoxy-6-(3-morpholinopropyl)-3-nitro-5H-indeno[1,2-c]isoquinoline-5,11(6H)-dione Hydrobromide], in data set [3] (setting [6]), the GI50 is 200 nM.

`Br.COc1cc2c(cc1O)-c1c(c3ccc([N+](=O)[O-])cc3c(=O)n1CCCn1ccnc1)C2=O` [Compound 34, 6-(3-(1H-Imidazol-1-yl)propyl)-8-hydroxy-9-methoxy-3-nitro-5H-indeno[1,2-c]isoquinoline-5,11(6H)-dione Hydrobromide]: the Top1 cleavage result at Human recombinant Top1 [4] is “++(+)”. The IC50 at recombinant TDP1 fell in the range of 12000 to 37000 nM. In addition, the GI50 in [3] (setting [6]) is 740 nM.

With `Br.COc1cc2c(cc1O)-c1c(c3ccc([N+](=O)[O-])cc3c(=O)n1CCCN)C2=O` [Compound 36, 6-(3-Aminopropyl)-8-hydroxy-9-methoxy-3-nitro-5H-indeno[1,2-c]isoquinoline-5,11(6H)-dione Hydrobromide], at recombinant TDP1, the “TDP1 inhibitory activity (in words)” value is recorded as “TDP1 inhibitors” and the IC50 was 12000 to 37000 nM.

Regarding `O=C1c2cccc(O)c2-c2c1c1ccc([N+](=O)[O-])cc1c(=O)n2CCCN1CCOCC1` [Compound 43, 7-Hydroxy-6-(3-morpholinopropyl)-3-nitro-5H-indeno[1,2-c]-isoquinoline-5,11(6H)-dione], the Top1 cleavage result on Human recombinant Top1 [4] is “++ (50–75% activity)”.

`O=C1c2cccc(O)c2-c2c1c1ccc([N+](=O)[O-])cc1c(=O)n2CCCn1ccnc1` [Compound 44, 6-(3-(1H-Imidazol-1-yl)propyl)-7-hydroxy-3-nitro-5H-indeno[1,2-c]isoquinoline-5,11(6H)-dione]: the Top1 cleavage entry at Human recombinant Top1 [4] is given as “+++ (75–95% activity)”.

On to `Cl.NCCCn1c2c(c3ccc([N+](=O)[O-])cc3c1=O)C(=O)c1cccc(O)c1-2` [Compound 45, 6-(3-Aminopropyl)-7-hydroxy-3-nitro-5H-indeno[1,2-c]-isoquinoline-5,11(6H)-dione Hydrochloride], for which the Top1 cleavage entry on Human recombinant Top1 [4] is “++ (50–75% activity)”. On recombinant TDP1, the “TDP1 inhibitory activity (in words)” value is “TDP1 inhibitors” and the IC50 was 12000 to 37000 nM.

For the compound `Br.O=C1c2ccc(O)cc2-c2c1c1ccc([N+](=O)[O-])cc1c(=O)n2CCCN1CCOCC1` [Compound 55, 8-(Hydroxy)-6-(3-morpholinopropyl)-3-nitro-5H-indeno[1,2-c]-isoquinoline-5,11(6H)-dione], the Top1 cleavage entry at Human recombinant Top1 [4] is “++++”. For the same compound, in [3] (setting [5]), the GI50 was in the range of 56 to 407 nM.

With `O=C1c2c(O)cccc2-c2c1c1ccc([N+](=O)[O-])cc1c(=O)n2CCCN1CCOCC1` [Compound 56, 10-(Hydroxy)-6-(3-morpholinopropyl)-3-nitro-5H-indeno[1,2-c]-isoquinoline-5,11(6H)-dione], the GI50 in data set [3] (setting [6]) is 3500 nM; in data set [3] (setting [5]), 234 to 3550 nM.

Turning to `O=C1c2ccc(O)cc2-c2c1c1ccc([N+](=O)[O-])cc1c(=O)n2CCCn1ccnc1` [Compound 59, 6-(3-(1H-Imidazol-1-yl)propyl)-8-hydroxy-3-nitro-5H-indeno[1,2-c]isoquinoline-5,11(6H)-dione Hydrobromide], the GI50 in data set [3] (setting [5]) fell in the range of 56 to 407 nM.

Turning to `O=C1c2c(O)cccc2-c2c1c1ccc([N+](=O)[O-])cc1c(=O)n2CCCn1ccnc1` [Compound 60, 6-(3-(1H-Imidazol-1-yl)propyl)-10-hydroxy-3-nitro-5H-indeno-[1,2-c]isoquinoline-5,11(6H)-dione Hydrobromide], the GI50 in [3] (setting [5]) was in the range of 234 to 3550 nM.

Turning to `Br.NCCCn1c2c(c3ccc([N+](=O)[O-])cc3c1=O)C(=O)c1ccc(O)cc1-2` [Compound 63, 6-(3-Aminopropyl)-8-hydroxy-3-nitro-5H-indeno[1,2-c]-isoquinoline-5,11(6H)-dione Hydrobromide], the “TDP1 inhibitory activity (in words)” value at recombinant TDP1 was “TDP1 inhibitors”. Moreover, the IC50 on recombinant TDP1 is 1000 to 12000 nM. The results for the GI50 in data set [3] (setting [6]) and in [3] (setting [5]) were 410 ± 1000 nM and 56 to 407 nM, respectively.

As for `Br.NCCCn1c2c(c3ccc([N+](=O)[O-])cc3c1=O)C(=O)c1c(O)cccc1-2` [Compound 64, 6-(3-Amino-propyl)-10-hydroxy-3-nitro-5H-indeno[1,2-c]isoquinoline-5,11(6H)-dione Hydrobromide], on recombinant TDP1, the “TDP1 inhibitory activity (in words)” value is “TDP1 inhibitors” and the IC50 was 12000 to 37000 nM. The GI50 in [3] (setting [6]) was 2000 nM. Moreover, the GI50 in [3] (setting [5]) was in the range of 234 to 3550 nM.

Regarding `Br.O=C1c2cc(O)ccc2-c2c1c1ccc([N+](=O)[O-])cc1c(=O)n2CCCN1CCOCC1` [Compound 69, 9-Hydroxy-6-(3-morpholinopropyl)-3-nitro-5H-indeno[1,2-c]-isoquinoline-5,11(6H)-dione Hydrobromide], the Top1 cleavage result at Human recombinant Top1 [4] was “+++++”.

Turning to `Br.NCCCn1c2c(c3ccc([N+](=O)[O-])cc3c1=O)C(=O)c1cc(O)ccc1-2` [Compound 71, 6-(3-Aminopropyl)-9-hydroxy-3-nitro-5H-indeno[1,2-c]-isoquinoline-5,11(6H)-dione Hydrobromide], at Human recombinant Top1 [4], the Top1 cleavage entry is on record as “++++”. Also, on recombinant TDP1, the “TDP1 inhibitory activity (in words)” value was “TDP1 inhibitors” and the IC50 is 37000 to 111000 nM. Moreover, in [3] (setting [6]), the GI50 stood at 120 nM.

For `O=C1c2ccccc2-c2c1c1ccccc1c(=O)n2CCCNCCCNCCCn1c2c(c3ccccc3c1=O)C(=O)c1ccccc1-2` [Compound 72], the IC50 at recombinant TDP1 lay within 1000 to 12000 nM.
